MrgX1 ag: human MrgX1 receptor agonism, primary screen. Q96LB2. MrgX1-HEK293 cells, Fluo-4 calcium fluorescence, agonist mode; active compounds read high. hit rate 0.44% among 310,000. B-score at 10 µM;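 active means calcium response B-score plate-corrected fluorescence ratio at least 3 library SD, with starting fluorescence B-score inside 5 SD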
Target sequence (Q96LB2 whole entry, looked up): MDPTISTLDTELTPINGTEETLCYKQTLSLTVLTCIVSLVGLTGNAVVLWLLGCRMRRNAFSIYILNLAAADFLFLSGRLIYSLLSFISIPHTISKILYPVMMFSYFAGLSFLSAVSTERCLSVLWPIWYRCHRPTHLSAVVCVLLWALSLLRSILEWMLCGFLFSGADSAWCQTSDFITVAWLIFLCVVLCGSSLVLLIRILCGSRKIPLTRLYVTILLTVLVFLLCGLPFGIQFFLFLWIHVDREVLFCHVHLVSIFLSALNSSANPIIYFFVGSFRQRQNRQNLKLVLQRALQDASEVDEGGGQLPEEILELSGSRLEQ
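Test system: HEK293 cells stably expressing human MrgX1 receptor; amount: 15,000 cells per well; doses: compound delivered in addition one of three; times: overnight plating before 1 h dye loading; detection: Fluo-4 NW calcium-flux fluorescence, kinetic read; read-out basis: B-scored fluorescence response ratio; controls: positive and negative controls per plate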
RGS4 pot: RGS4 potentiation or activation; AID 463111; hit rate 0.92% among 310,000; HEK293 M3R/inducible RGS4, carbachol calcium flux Fluo4; active compounds read low; B-score at 10 µM;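 active means B-score of the integrated calcium signal more than 4 SD below the library mean, with starting fluorescence not abnormally high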;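 further: negative B-score means reduced calcium response which marks RGS4 activation or potentiation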
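Material: Inducible-RGS4 HEK293 cells carrying M3 receptor; also added: carbachol at ECmax as muscarinic agonist stimulus; incubation: compound preincubation 20 min at room temperature before agonist; signal: Fluo4-AM (2 µM) calcium-flux fluorescence, kinetic read; measure: integrated calcium ratio converted to B score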
MrgX1 antag: antagonists of human MrgX1 receptor | Q96LB2 | MRGX1-HEK293 calcium flux, Fluo-4, BAM8-22 antagonism; active compounds read low | B-score at 10 µM | hit rate 1.3% among 310,000 | AID 588676;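 active means calcium-response B-score plate-corrected more than 3 library SD below zero, starting fluorescence within 5 deviations, no agonist response on first addition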;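 further: peak minus trough fluorescence over baseline after final BAM8-22 challenge near maximal dose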
RGS4 inh: human RGS4 inhibition; P49798; HEK293 M3R/RGS4 inducible, Fluo-4 calcium flux; active compounds read high; triggered by carbachol at its EC20; B-score at 10 µM; hit rate 0.45% among 310,000;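 active means B-score, a plate-corrected calcium signal, over three deviations above library mean, with baseline fluorescence within five deviations of library mean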;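 further: RGS4 expression induced by doxycycline in cells with stable M3 receptor; B-score is computed from the integrated fluorescence ratio over baseline after carbachol; higher B-score means a larger calcium signal and so more RGS4 inhibition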
Target sequence (P49798 whole entry, looked up): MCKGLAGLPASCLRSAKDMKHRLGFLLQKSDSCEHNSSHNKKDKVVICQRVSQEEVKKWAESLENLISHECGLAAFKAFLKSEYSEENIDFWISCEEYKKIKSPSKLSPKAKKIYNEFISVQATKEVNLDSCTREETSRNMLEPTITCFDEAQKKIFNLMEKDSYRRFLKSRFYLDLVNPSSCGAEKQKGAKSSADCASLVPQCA
MrgX1 PAM: human MrgX1 positive allosteric modulation, primary screen | Q96LB2 | MrgX1-HEK293, Fluo-4 calcium flux, FDSS; active compounds read high | B-score at 10 µM | hit rate 0.63% among 310,000 | AID 588675;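 active means plate-corrected calcium response at least 3 library SD above typical, normal starting fluorescence, not activating the receptor alone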;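 further: compound read alongside a low EC10 to EC30 dose of BAM8-22 agonist; peak minus trough fluorescence over baseline measured at the second addition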
* = called active by the depositor. Shown are actives, neighbours in structure and some others; about 3.5% of the full set was active somewhere.

CC(CCc1ccc(O)cc1)N1CCC(Oc2ccc(C(=O)N3CCCC3)cc2)CC1 (centres undefined) was read as MrgX1 ag inactive, RGS4 pot inactive, MrgX1 antag inactive, RGS4 inh inactive and MrgX1 PAM inactive.
Screening Cc1ccc(S(=O)(=O)N2CCC(=O)N(C(COCc3ccc(Cl)c(Cl)c3)Cc3ccccc3)CC2)cc1 (centres undefined) returned MrgX1 ag inactive, RGS4 pot inactive, MrgX1 antag -6.1*, RGS4 inh inactive and MrgX1 PAM inactive.
CC(C)(C)N(CC#CCC1(O)c2ccccc2-c2ccccc21)CCO was read as MrgX1 ag inactive, RGS4 pot inactive, MrgX1 antag inactive, RGS4 inh inactive and MrgX1 PAM inactive.
`CCNc1nc(NCC)nc(SCCOC(=O)c2ccccc2)n1` gave MrgX1 ag 42*, RGS4 pot inactive, MrgX1 antag inactive, RGS4 inh inactive and MrgX1 PAM inactive.
CC(=O)N1CCN(Cc2nc(C(c3ccccc3)c3ccccc3)no2)CC1 was read as MrgX1 ag inactive, RGS4 pot -7.5*, MrgX1 antag inactive, RGS4 inh inactive and MrgX1 PAM inactive.
Screening CC1=C/C(=C\C=C(C#N)C#N)N(C)c2ccccc21 returned MrgX1 ag inactive, RGS4 pot inactive, MrgX1 antag -5.7*, RGS4 inh inactive and MrgX1 PAM inactive.
For c1ccc(-c2nc3ccccc3[nH]2)nc1 the results were MrgX1 ag inactive, RGS4 pot inactive, MrgX1 antag inactive, RGS4 inh inactive and MrgX1 PAM inactive.
Screening O=C(O)c1ccccc1Nc1cc(Cl)c2nonc2c1[N+](=O)[O-] returned MrgX1 ag inactive, RGS4 pot inactive, MrgX1 antag inactive, RGS4 inh inactive and MrgX1 PAM inactive.
`COc1cccc(/C=C2\CCc3ccccc3C2=O)c1` gave MrgX1 ag inactive, RGS4 pot inactive, MrgX1 antag inactive, RGS4 inh inactive and MrgX1 PAM inactive.
O=C(c1ccc(COc2ccccc2Br)o1)N1N=C(C(F)F)CC1(O)C(F)F (centres undefined) was read as MrgX1 ag inactive, RGS4 pot inactive, MrgX1 antag inactive, RGS4 inh inactive and MrgX1 PAM inactive.
CCc1ccc(NC(=O)CS(=O)CC(=O)NCC2OCCc3ccccc32)cc1 (centres undefined) was read as MrgX1 ag inactive, RGS4 pot inactive, MrgX1 antag inactive, RGS4 inh inactive and MrgX1 PAM inactive.
Screening CCOC(=O)CSc1nc(-c2ccccc2)nc2c1oc1ccccc12 returned MrgX1 ag inactive, RGS4 pot -7.3*, MrgX1 antag inactive, RGS4 inh inactive and MrgX1 PAM inactive.
`CN(C)S(=O)(=O)n1cc(/C=C(\NC(=O)c2ccccc2F)C(=O)NCCCn2ccnc2)c2ccccc21` gave RGS4 pot -9.6* and RGS4 inh inactive.
CCCCN1C(=O)/C(=C/C=C2\N(C)c3ccccc3C2(C)C)SC1=S was read as MrgX1 ag inactive, RGS4 pot inactive, MrgX1 antag -15*, RGS4 inh inactive and MrgX1 PAM inactive.
For COc1ccccc1N(CC(=O)NCC1CCCO1)C(=O)CNS(=O)(=O)c1ccc(Cl)cc1 (centres undefined) the results were MrgX1 ag inactive, RGS4 pot inactive, MrgX1 antag inactive, RGS4 inh inactive and MrgX1 PAM inactive.
Screening Cc1ccc(C)c(NC(=S)NCc2ccc3c(c2)OCO3)c1 returned MrgX1 ag inactive, RGS4 pot -7.2*, MrgX1 antag inactive, RGS4 inh inactive and MrgX1 PAM inactive.
Screening CCCN(CCC)S(=O)(=O)c1ccc(C(=O)OCCN2C(=O)c3cccc4c(N5CCOCC5)ccc(c34)C2=O)cc1 returned MrgX1 ag inactive, RGS4 pot -8.7*, MrgX1 antag inactive, RGS4 inh inactive and MrgX1 PAM inactive.
`O=C(c1cc(-c2ccco2)nc2ccccc12)N1CCN(c2ccc(F)cc2)CC1` gave MrgX1 ag inactive, RGS4 pot inactive, MrgX1 antag inactive, RGS4 inh inactive and MrgX1 PAM inactive.
Screening O[C@@H]1COC(Nc2ccc(N=Nc3ccccc3)cc2)C[C@@H]1O (some centres undefined) returned MrgX1 ag inactive, RGS4 pot inactive, MrgX1 antag inactive, RGS4 inh inactive and MrgX1 PAM inactive.
Screening CC[C@H](C)/C=C/C1=CC2=C(Cl)C(=O)[C@@]3(C)OC(=O)C(C(=O)[C@H](C)[C@@H](C)O)=C3C2=CO1 returned MrgX1 ag inactive, RGS4 pot inactive, MrgX1 antag inactive, RGS4 inh inactive and MrgX1 PAM 10*.
Screening COc1ccc(CN2CCN(CC=C(C)C)C(CCO)C2)cc1Cn1cccn1 (centres undefined) returned MrgX1 ag 28*, RGS4 pot inactive, MrgX1 antag inactive, RGS4 inh inactive and MrgX1 PAM inactive.
`Cc1ccc(S(=O)(=O)Nc2cccc(C(=O)NCC(c3ccccc3)N(C)C)c2)cc1F` (centres undefined) gave MrgX1 ag inactive, RGS4 pot -7.5*, MrgX1 antag inactive, RGS4 inh inactive and MrgX1 PAM inactive.
Screening O=[N+]([O-])c1cc(Br)c2nsnc2c1N1CCOCC1 returned MrgX1 ag 59*, RGS4 pot inactive, MrgX1 antag inactive, RGS4 inh inactive and MrgX1 PAM inactive.
For CCC1CCCCN1CCCNC(=O)c1cn(CC)c2ccc(S(=O)(=O)N3CCc4ccccc4C3)cc2c1=O (centres undefined) the results were MrgX1 ag inactive, RGS4 pot -9*, MrgX1 antag inactive, RGS4 inh inactive and MrgX1 PAM inactive.
COCCNc1oc(/C=C/c2ccccc2OC)nc1S(=O)(=O)c1ccccc1 was read as MrgX1 ag inactive, RGS4 pot inactive, MrgX1 antag inactive, RGS4 inh inactive and MrgX1 PAM 6.9*.
CCCCN(CC)S(=O)(=O)c1ccc(C(=O)N(CCCN(C)C)c2nc3cc(C)cc(C)c3s2)cc1 was read as MrgX1 ag inactive, RGS4 pot -8.1*, MrgX1 antag inactive, RGS4 inh inactive and MrgX1 PAM inactive.
`O=c1c2ccccc2ncn1-c1ccccc1[N+](=O)[O-]` gave MrgX1 ag inactive, RGS4 pot inactive, MrgX1 antag inactive, RGS4 inh inactive and MrgX1 PAM 13*.
`CCn1c(=O)n(CC)c2cc(S(=O)(=O)Nc3c(C)cccc3C)ccc21` gave MrgX1 ag inactive, RGS4 pot inactive, MrgX1 antag inactive, RGS4 inh inactive and MrgX1 PAM inactive.
For COc1ccc(/C=C2\SC(N3CCc4ccccc4C3)=NC2=O)cc1 the results were MrgX1 ag inactive, RGS4 pot inactive, MrgX1 antag -4.7*, RGS4 inh inactive and MrgX1 PAM inactive.

Screens deposited in PubChem by Johns Hopkins Ion Channel Center.
